Experimental data from ChEMBL document CHEMBL4152363, “Andrographolide derivative as STAT3 inhibitor that protects acute liver damage in mice” (Bioorg Med Chem, 2018).
pEC50: −log10 of the molar value. Activity calls are given as the source filed them. The calls are words filed in the database; no cut-off is given here.

Assays:
[1] = biological target: T1, Signal transducer and activator of transcription 3 (Homo sapiens, UniProt P40763); assay: Inhibition of IFNgamma-stimulated STAT3 activation in human HeLa cells incubated with IFNgamma for 16 hrs followed by compound addition measured after 24 hrs by luciferase reporter gene assay; type: cell-based
T1 sequence (P40763 whole entry): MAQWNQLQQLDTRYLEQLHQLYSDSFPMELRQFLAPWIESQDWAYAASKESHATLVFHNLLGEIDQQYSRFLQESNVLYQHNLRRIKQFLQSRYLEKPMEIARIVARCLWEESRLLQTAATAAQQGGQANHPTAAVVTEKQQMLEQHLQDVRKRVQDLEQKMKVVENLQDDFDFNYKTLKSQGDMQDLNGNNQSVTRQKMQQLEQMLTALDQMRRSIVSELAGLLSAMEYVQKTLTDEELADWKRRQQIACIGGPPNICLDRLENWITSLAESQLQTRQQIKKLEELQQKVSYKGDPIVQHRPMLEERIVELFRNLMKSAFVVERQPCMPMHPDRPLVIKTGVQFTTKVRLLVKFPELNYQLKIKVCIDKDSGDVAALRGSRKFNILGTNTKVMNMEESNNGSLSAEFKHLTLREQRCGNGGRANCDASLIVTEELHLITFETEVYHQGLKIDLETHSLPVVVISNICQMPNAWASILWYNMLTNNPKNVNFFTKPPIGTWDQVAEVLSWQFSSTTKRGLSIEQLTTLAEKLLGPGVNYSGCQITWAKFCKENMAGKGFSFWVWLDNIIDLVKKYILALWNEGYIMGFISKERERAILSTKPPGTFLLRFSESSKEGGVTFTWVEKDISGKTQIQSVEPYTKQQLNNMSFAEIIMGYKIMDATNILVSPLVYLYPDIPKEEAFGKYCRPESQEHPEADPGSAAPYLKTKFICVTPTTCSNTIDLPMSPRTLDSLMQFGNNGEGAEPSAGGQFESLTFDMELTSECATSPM
Method in brief: (§1)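 AD-293 or HeLa cells in DMEM/10% FBS stimulated with 20 pg/mL IFN-γ; compound treatment 24 h; luciferase activity measured in cell extracts; EC50 derived.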

[2] = biological target: T1, Signal transducer and activator of transcription 3; assay: Inhibition of IFNgamma-stimulated STAT3 phosphorylation at Tyr705 residues in human AD293 cell lysates incubated with IFNgamma followed by compound addition at 10 uM by Western blot analysis
Method in brief: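 AD-293 cells treated with 1 μg/mL IFN-γ alone or with compounds at 10 μM; phospho- and total STAT1 and STAT3 assessed by western blot; representative of at least three independent experiments.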

[3] = tested on: AD293; assay: (§2) Cytotoxicity against human AD293 cells; type: cell-based; conditions: ad293
Method in brief: (§3)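 AD-293 or HeLa cells grown in high-glucose DMEM with 10% FBS and 1% penicillin-streptomycin; compound exposure 24 h; cytotoxicity reported as CC10.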

[4] = biological target: T1, Signal transducer and activator of transcription 3; assay: Inhibition of IL-6 stimulated STAT3 activation in human AD293 cells incubated with IL-6 for 16 hrs followed by compound addition measured after 6 hrs by luciferase reporter gene assay; type: cell-based
Method in brief: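 AD-293 cells stimulated with 2.5 μg/mL IL-6; compound treatment 6 h; luciferase activity read from cell extracts; EC50 derived.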

[5] = tested on: HeLa; assay: Cytotoxicity against human HeLa cells; type: cell-based; method in brief: as §3
[6] = biological target: T1, Signal transducer and activator of transcription 3; assay: Inhibition of […] activation in human HeLa cells incubated […] for 16 hrs followed by compound addition measured after 4 hrs by luciferase reporter gene assay; type: cell-based
Method in brief: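 NF-κB pathway in AD-293 or HeLa cells stimulated with 50 ng/mL TNF-α; compound treatment 4 h; luciferase activity read from cell extracts; EC50 derived.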

[7] = biological target: T1, Signal transducer and activator of transcription 3; assay: Inhibition of […] activation in human AD293 cells incubated […] for 16 hrs followed by compound addition measured after 4 hrs by luciferase reporter gene assay; type: cell-based
[8] = biological target: T1, Signal transducer and activator of transcription 3; assay: Inhibition of IFNgamma-stimulated STAT3 activation in human AD293 cells incubated with IFNgamma for 16 hrs followed by compound addition measured after 24 hrs by luciferase reporter gene assay; type: cell-based; method in brief: as §1
[9] = as §2; type: cell-based; conditions: AD293 cells; method in brief: as §3

| pEC50 [1] | inhibition [2] | pEC50 [4] | pEC50 [6] | pEC50 [7] | pEC50 [8] | SMILES | CC10 [3] | CC10 [5] | CC50 [9] |
| --- | --- | --- | --- | --- | --- | --- | --- | --- | --- |
| 5.08 | Active | < 5.00 | < 5.00 | < 5.00 | 5.27 | CC(=O)OC[C@]1(C)C(=O)CC[C@@]2(C)[C@H](C/C=C3/C(=O)OC[C@H]3O[Si](C)(C)C(C)(C)C)[C@]3(CC[C@@H]21)CO3 | > 10 µM | > 10 µM |  |
| < 5.00 |  | 5.59 | 5.15 | < 5.00 | 5.65 | CC(=O)OC[C@]1(C)C(=O)CC[C@@]2(C)[C@H](C/C=C3/C(=O)OC[C@@H]3O[Si](C)(C)C(C)(C)C)[C@@]3(CC[C@@H]21)CO3 | > 10 µM | > 10 µM |  |
| < 5.00 |  | < 5.00 | < 5.00 | < 5.00 | < 5.00 | C=C1CC[C@H]2[C@@](C)(CCC(=O)[C@@]2(C)COC(C)=O)[C@@H]1C/C=C1/C(=O)OC[C@H]1O[Si](C)(C)C(C)(C)C | > 10 µM | > 10 µM |  |
| < 5.00 |  | 5.52 | < 5.00 | < 5.00 | 5.46 | CC(C)(C)[Si](C)(C)O[C@@H]1COC(=O)/C1=C/C[C@@H]1[C@]2(CC[C@@H]3[C@](C)(CO)[C@H](O)CC[C@]31C)CO2 | > 10 µM | > 10 µM |  |
| < 5.00 |  | < 5.00 | < 5.00 | < 5.00 | < 5.00 | C=C1CC[C@H]2[C@@](C)(CCC(=O)[C@@]2(C)COC(C)=O)[C@@H]1C/C=C1/C(=O)OC[C@@H]1O[Si](C)(C)C(C)(C)C | > 10 µM | > 10 µM |  |
| 5.02 |  | 5.51 | 5.01 | 5.02 | 5.29 | CC(=O)O[C@@H]1COC(=O)/C1=C/C[C@@H]1[C@]2(CC[C@@H]3[C@](C)(CO)[C@H](O)CC[C@]31C)CO2 |  | > 10 µM | 10.9 µM |
| < 5.00 |  | < 5.00 | < 5.00 | < 5.00 | 5.36 | CC(C)(C)[Si](C)(C)OC[C@]1(C)C(=O)CC[C@@]2(C)[C@H](C/C=C3/C(=O)OC[C@H]3O[Si](C)(C)C(C)(C)C)[C@]3(CC[C@@H]21)CO3 | > 10 µM | > 10 µM |  |
| < 5.00 |  | < 5.00 | < 5.00 | < 5.00 | < 5.00 | C=C1CC[C@@H]2[C@](C)(CO)[C@H](O)CC[C@@]2(C)[C@@H]1C/C=C1/C(=O)OC[C@H]1O [ANDROGRAPHOLIDE] | > 10 µM | > 10 µM |  |
| 5.35 |  | 6.00 | 5.34 | 5.12 | 5.71 | C=C1CC[C@H]2[C@@](C)(CCC(=O)[C@@]2(C)CO[Si](C)(C)C(C)(C)C)[C@@H]1C/C=C1/C(=O)OC[C@H]1OC(C)=O |  | > 10 µM | 7.35 µM |
| < 5.00 |  | 5.52 | 5.12 | 5.07 | 5.59 | CC(=O)O[C@@H]1COC(=O)/C1=C/C[C@@H]1[C@@]2(CC[C@@H]3[C@](C)(CO)[C@H](O)CC[C@]31C)CO2 | > 10 µM | > 10 µM |  |
| < 5.00 |  | < 5.00 | < 5.00 | < 5.00 | < 5.00 | C=C1CC[C@H]2[C@@](C)(CCC(=O)[C@@]2(C)CO)[C@@H]1C/C=C1/C(=O)OC[C@H]1O[Si](C)(C)C(C)(C)C | > 10 µM | > 10 µM |  |
| < 5.00 |  | < 5.00 | < 5.00 | < 5.00 | < 5.00 | C=C1CC[C@H]2[C@@](C)(CCC(=O)[C@@]2(C)CO)[C@@H]1C/C=C1/C(=O)OC[C@@H]1O[Si](C)(C)C(C)(C)C | > 10 µM | > 10 µM |  |
| < 5.00 |  | < 5.00 | < 5.00 | < 5.00 | < 5.00 | C=C1CC[C@@H]2[C@](C)(COC(C)=O)[C@H](OC(C)=O)CC[C@@]2(C)[C@@H]1C/C=C1/C(=O)OC[C@@H]1O[Si](C)(C)C(C)(C)C | > 10 µM | > 10 µM |  |
| < 5.00 |  | < 5.00 | < 5.00 | < 5.00 | < 5.00 | C[C@@]12CCC(=O)[C@@](C)(CO)[C@H]1CC[C@]1(CO1)[C@H]2C/C=C1/C(=O)OC[C@H]1O | > 10 µM | > 10 µM |  |
| < 5.00 |  | 5.36 | < 5.00 | < 5.00 | 5.33 | C=C1CC[C@H]2[C@@](C)(CCC(=O)[C@@]2(C)CO[Si](C)(C)C(C)(C)C)[C@@H]1C/C=C1/C(=O)OC[C@@H]1O | > 10 µM | > 10 µM |  |
| < 5.00 |  | < 5.00 | < 5.00 | < 5.00 | 5.09 | C=C1CC[C@@H]2[C@](C)(COC(C)=O)[C@H](OC(C)=O)CC[C@@]2(C)[C@@H]1C/C=C1/C(=O)OC[C@H]1O[Si](C)(C)C(C)(C)C | > 10 µM | > 10 µM |  |
| < 5.00 |  | < 5.00 | < 5.00 | < 5.00 | < 5.00 | C=C1CC[C@H]2[C@@](C)(CCC(=O)[C@@]2(C)CO)[C@@H]1C/C=C1/C(=O)OC[C@@H]1OC(C)=O | > 10 µM | > 10 µM |  |
| < 5.00 |  | 5.10 | < 5.00 | < 5.00 | 5.24 | CC(=O)OC[C@]1(C)C(=O)CC[C@@]2(C)[C@H](C/C=C3/C(=O)OC[C@H]3O[Si](C)(C)C(C)(C)C)[C@@]3(CC[C@@H]21)CO3 | > 10 µM | > 10 µM |  |
| < 5.00 |  | 5.58 | 5.00 | < 5.00 | 5.59 | CC(=O)OC[C@]1(C)C(=O)CC[C@@]2(C)[C@H](C/C=C3/C(=O)OC[C@@H]3O[Si](C)(C)C(C)(C)C)[C@]3(CC[C@@H]21)CO3 | > 10 µM | > 10 µM |  |
| 5.03 |  | 5.49 | 5.00 | 5.14 | 5.09 | C=C1CC[C@@H]2[C@](C)(CO[Si](C)(C)C(C)(C)C)[C@H](O)CC[C@@]2(C)[C@@H]1C/C=C1/C(=O)OC[C@@H]1OC(C)=O |  | > 10 µM | 6.83 µM |
| 5.05 |  | 5.19 | 5.06 | 5.11 | 5.46 | C=C1CC[C@H]2[C@@](C)(CCC(=O)[C@@]2(C)CO[Si](C)(C)C(C)(C)C)[C@@H]1C/C=C1/C(=O)OC[C@H]1O |  | > 10 µM | 2.35 µM |
| < 5.00 |  | < 5.00 | < 5.00 | < 5.00 | < 5.00 | CC(C)(C)[Si](C)(C)OC[C@]1(C)C(=O)CC[C@@]2(C)[C@H](C/C=C3/C(=O)OC[C@H]3O)[C@]3(CC[C@@H]21)CO3 |  | > 10 µM | 8.31 µM |
| 5.03 |  | 5.32 | < 5.00 | 5.10 | 5.32 | C=C1CC[C@H]2[C@@](C)(CCC(=O)[C@@]2(C)CO[Si](C)(C)C(C)(C)C)[C@@H]1C/C=C1/C(=O)OC[C@@H]1OC(C)=O |  | > 10 µM | 8.23 µM |
| < 5.00 |  | 5.21 | < 5.00 | < 5.00 | 5.10 | C=C1CC[C@H]2[C@@](C)(CCC(=O)[C@@]2(C)CO)[C@@H]1C/C=C1/C(=O)OC[C@H]1OC(C)=O | > 10 µM | > 10 µM |  |
| 5.36 |  | 5.66 | 5.09 | 5.16 | 5.93 | C=C1CC[C@@H]2[C@](C)(CO[Si](C)(C)C(C)(C)C)[C@H](O)CC[C@@]2(C)[C@@H]1C/C=C1/C(=O)OC[C@H]1OC(C)=O |  | > 10 µM | 7.33 µM |
| < 5.00 |  | < 5.00 | < 5.00 | < 5.00 | < 5.00 | C=C1CC[C@@H]2[C@](C)(CO)[C@H](O)CC[C@@]2(C)[C@@H]1C/C=C1/C(=O)OC[C@@H]1O[Si](C)(C)C(C)(C)C | > 10 µM | > 10 µM |  |
